To fix the notation:
B1: tRNA (parent)
chain: GUUCCGUUGGCGUAAUGGUAACGCGUCUCCCUCCUAAGGAGAAGACUGCGGGUUCGAGUCCCGUACGGAACG

Variants at the floor of the assay were thinned out.

Data on 167 variants can be found in the RNAGym collection of RNA variant scans (doi:10.1126/science.aae0568).

In this data set the parent is B1. Kind of data set: yeast fitness relative to wild type (ratio to wild type); higher = fitter; tRNA-Arg(CCU), competitive growth, 37 C, YPD. In short, it runs like this:
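Changes in genotype frequencies gave Darwinian fitness relative to wild type. Frequencies were read by 100-nucleotide paired-end sequencing of gene amplicons before and after pooled Saccharomyces cerevisiae strains, carrying tRNA-Arg(CCU) gene variants at the native locus, were competed in YPD at 37°C for 24 hours in six replicates. A genotype was kept only with ≥ 100 starting reads, and estimates < 0.5 were set to 0.5.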
C24U C30A G50A: the yeast fitness is 0.587.

Take C24U C46G U54C C62A: the yeast fitness is no more than 0.5.

Take C24U G25A C30U C46A A65U: the yeast fitness was found to be 0.562.

With C24U G41A G68A, the yeast fitness is no more than 0.5.

As to C24U G67C, the yeast fitness came to 0.698.

As to C24U G67U, the yeast fitness is 0.869.

For C24U U47C U59C A69U, the yeast fitness is no more than 0.5.

Consider C24U C27G U47C G56C U64C G68C, for which the yeast fitness was no more than 0.5.

Consider C24U A45C G58C, for which the yeast fitness is 0.554.

Take C24U U35C: the yeast fitness is 0.778.

For C24U C34U A70G, the yeast fitness was 0.592.

In the case of C24U C61G G63C, the yeast fitness is 0.537.

In the case of C24U C49G C66A, the yeast fitness came to 0.593.

Regarding C24U C34A G48C, the yeast fitness amounted to 0.693.

Consider C24U U35A A42G A69U, for which the yeast fitness was no more than 0.5.

Consider C24U A42U A43C A57C C60A, for which the yeast fitness worked out at 0.637.

Regarding C24U C31A C33A C34U C46A A69C, the yeast fitness amounted to 0.546.

Consider C24U C46U C60U, for which the yeast fitness came to 0.513.

In the case of C24U C30G A45C A70C, the yeast fitness was no more than 0.5.

Turning to C24U U26A U28G, the yeast fitness is 0.506.

As for C24U C29U, the yeast fitness turned out to be 0.859.

Turning to C24U C29A, the yeast fitness was 0.656.

In the case of C24U C34U A57U G67C, the yeast fitness was no more than 0.5.

For the variant C24U G56A, the yeast fitness was 0.998.

Regarding C24U A57G, the yeast fitness amounted to 0.809.

For the variant C24U C31A U54C A57U, the yeast fitness worked out at 0.547.

As for C24U G51C U53C, the yeast fitness is no more than 0.5.

C24U U28C: the yeast fitness is 0.988.

Regarding C24U U53C C55U, the yeast fitness is no more than 0.5.

Turning to C24U C29U A36C A42U C66A, the yeast fitness is no more than 0.5.

With C24U C27U, the yeast fitness amounted to 0.972.

Consider C24U C27G, for which the yeast fitness was 0.602.

Regarding C24U C55U U59A, the yeast fitness worked out at 0.535.

Regarding C24U U47C C55G A70U, the yeast fitness turned out to be 0.642.

As for C24U U35C A70C, the yeast fitness was determined as 0.671.

Consider C24U G48C, for which the yeast fitness was determined as 0.955.

In the case of C24U G48A, the yeast fitness came to 0.915.

C24U A65U: the yeast fitness was 0.894.

In the case of C24U A65G, the yeast fitness is 0.924.

Turning to C24U C33U C34A, the yeast fitness came out at 0.555.

Take C24U A43G: the yeast fitness is 1.02.

For the variant C24U A45C G67A A70U, the yeast fitness was no more than 0.5.

Turning to C24U G44A C49A U59A, the yeast fitness worked out at 0.528.

On to C24U A69G, for which the yeast fitness worked out at 0.998.

On to C24U C61A G67A, for which the yeast fitness was no more than 0.5.

For the variant C24U U26C G63A A65G, the yeast fitness was no more than 0.5.

Consider C24U C27A C30G, for which the yeast fitness was no more than 0.5.

For C24U G50A A70C, the yeast fitness is 0.658.

Consider C24U C34G A40G, for which the yeast fitness is no more than 0.5.

Regarding C24U C34G A69U, the yeast fitness came out at 0.506.

In the case of C24U C31G U54C C62G, the yeast fitness is no more than 0.5.

Regarding C24U C31U C49U A70C, the yeast fitness was 0.643.

On to C24U G44A C66A, for which the yeast fitness stood at 0.563.

With C24U A57G A65U, the yeast fitness worked out at 0.513.

As for C24U C34G G63U A70U, the yeast fitness was found to be 0.542.

Take C24U C30A U35C U59C G63A: the yeast fitness was no more than 0.5.

For the variant C24U C66A, the yeast fitness turned out to be 0.618.

With C24U G68A A70C, the yeast fitness is 0.656.

On to C24U G68A A70U, for which the yeast fitness came to 0.647.

For the variant C24U C49G A65U, the yeast fitness is no more than 0.5.

As to C24U A45G, the yeast fitness is 1.03.

Take C24U U26C A70U: the yeast fitness came out at 0.678.

On to C24U G44A, for which the yeast fitness came out at 0.912.

In the case of C24U C55A G56A, the yeast fitness was 0.555.

C24U U47A U64C C66U: the yeast fitness was no more than 0.5.

Consider C24U G51A G67A, for which the yeast fitness came to 0.556.

On to C24U G48C C55U, for which the yeast fitness came to 0.614.

Turning to C24U C27U A40G G44A, the yeast fitness is no more than 0.5.

As for C24U U26A U28G G48A A57U, the yeast fitness was no more than 0.5.

As to C24U G51A G58A G67A, the yeast fitness is no more than 0.5.

Regarding C24U A45G C49U, the yeast fitness was found to be 0.931.

As to C24U C27U U53G C60A A70G, the yeast fitness was no more than 0.5.

For C24U C55U G68C, the yeast fitness is 0.552.

As to C24U U32G A40U, the yeast fitness came out at 0.513.

As for C24U A40U G68U A70C, the yeast fitness is no more than 0.5.

On to C24U A45G C46G C55G A69C, for which the yeast fitness was no more than 0.5.

As for C24U U47C G63A, the yeast fitness worked out at 0.829.

In the case of C24U A45U A65G, the yeast fitness was determined as 0.623.

For the variant C24U G51C G68A, the yeast fitness was no more than 0.5.

In the case of C24U G50A A65U, the yeast fitness came to 0.569.

Consider C24U C34U C61U, for which the yeast fitness was determined as 0.545.

Take C24U G25A C30U C46A: the yeast fitness came to 0.829.

Take C24U U26C A40C: the yeast fitness is 0.572.

On to C24U C55G A57C, for which the yeast fitness is no more than 0.5.

With C24U G58C, the yeast fitness was determined as 0.89.

Turning to C24U C30A A37G U64A C66U A70G, the yeast fitness was no more than 0.5.

For C24U G38A G51A G52C, the yeast fitness is 0.634.

As for C24U U28C A40C A69C, the yeast fitness was no more than 0.5.

As to C24U C46A A65G, the yeast fitness stood at 0.7.

On to C24U C27U A40G, for which the yeast fitness stood at 0.563.

As for C24U G39A A57C, the yeast fitness was found to be 0.727.

Regarding C24U A45C C49G A69C, the yeast fitness is no more than 0.5.

For C24U A45C C49U, the yeast fitness amounted to 0.791.

Take C24U C29G C62G: the yeast fitness is no more than 0.5.

Turning to C24U A42U G51C, the yeast fitness was no more than 0.5.

On to C24U A42G C49G C61G, for which the yeast fitness is 0.627.

On to C24U C29U G51U, for which the yeast fitness was no more than 0.5.

In the case of C24U G68C, the yeast fitness was 0.823.

Take C24U G68U: the yeast fitness was determined as 0.892.

Turning to C24U G25C C46A, the yeast fitness was 1.02.

Consider C24U C27A C30U G68C, for which the yeast fitness is no more than 0.5.

With C24U G41C A42C, the yeast fitness came out at 0.553.

C24U C33G C34U A57U: the yeast fitness came to 0.583.

Regarding C24U C27U G39C, the yeast fitness was no more than 0.5.

C24U C29A U32A C46G A70C: the yeast fitness is no more than 0.5.

For the variant C24U U28C A37G C62U, the yeast fitness is no more than 0.5.

Take C24U C34G A40U G67A: the yeast fitness is no more than 0.5.

Regarding C24U C31G A37G, the yeast fitness turned out to be 0.529.

Consider C24U G25C C31A C33G A65U, for which the yeast fitness was 0.584.

With C24U A57G C60U G68C, the yeast fitness was no more than 0.5.

For C24U G38C A40G, the yeast fitness was no more than 0.5.

For C24U C46G A65U, the yeast fitness came out at 0.782.

Consider C24U C60A C66G, for which the yeast fitness came to 0.606.

As to C24U A43U U47G, the yeast fitness is no more than 0.5.

Take C24U U26A U28G G52A: the yeast fitness was no more than 0.5.

Take C24U U26C A57U: the yeast fitness was no more than 0.5.

As to C24U C31A, the yeast fitness was determined as 0.786.

In the case of C24U C27A C30U C46G, the yeast fitness is no more than 0.5.

For C24U C27G G38C A57U C60A C62G, the yeast fitness was no more than 0.5.

Regarding C24U A43U C49U C66U, the yeast fitness is 0.576.

Take C24U U32G C49U C60A: the yeast fitness worked out at 0.646.

On to C24U C31A C33A C34U C46A C62U G67A, for which the yeast fitness is no more than 0.5.

For C24U U35C G38C C62U A69G, the yeast fitness came out at 0.723.

As to C24U G25C C30G G50C G56A C66U, the yeast fitness is no more than 0.5.

On to C24U C34U G48C, for which the yeast fitness was no more than 0.5.

C24U C62U: the yeast fitness was 0.976.

C24U C34U U35G: the yeast fitness was no more than 0.5.

Consider C24U C27U C29G G38C A42C, for which the yeast fitness was 0.577.

Consider C24U G52C, for which the yeast fitness was found to be 0.702.

C24U G68C A70U: the yeast fitness was no more than 0.5.

Regarding C24U C27G C61G, the yeast fitness was no more than 0.5.

Take C24U A70G: the yeast fitness worked out at 0.887.

Regarding C24U C62A A69G, the yeast fitness stood at 0.502.

As for C24U C62A A69C, the yeast fitness was 0.524.

Consider C24U C60A G63A, for which the yeast fitness is no more than 0.5.

As to C24U G51C, the yeast fitness is 0.624.

As for C24U A42G A43G, the yeast fitness stood at 0.733.

Consider C24U C49U G56C, for which the yeast fitness is 0.542.

Take C24U C31G U32A: the yeast fitness stood at 0.504.

On to C24U C29A A40G, for which the yeast fitness was determined as 0.514.

Regarding C24U C29G A43C C55G G68A, the yeast fitness is no more than 0.5.

On to C24U A42G G50A, for which the yeast fitness is no more than 0.5.

As to C24U C30U C60A, the yeast fitness stood at 0.532.

As to C24U C27A G50U, the yeast fitness was no more than 0.5.

Consider C24U C33A G44C U47C, for which the yeast fitness turned out to be 0.674.

Consider C24U U32C C46A, for which the yeast fitness stood at 0.967.

Regarding C24U C27U U47A A57G A70G, the yeast fitness is no more than 0.5.

In the case of C24U U32G A40U U53C U64G, the yeast fitness was no more than 0.5.

With C24U U32C G39C, the yeast fitness was found to be 0.517.

For C24U C49G G52C, the yeast fitness is 0.503.

For the variant C24U G50C, the yeast fitness amounted to 0.774.

For C24U C27G G63A, the yeast fitness is 0.536.

With C24U U47A, the yeast fitness is 0.683.

Turning to C24U U26C U28C G52C C60G, the yeast fitness is no more than 0.5.

For C24U C31G U32A A43C, the yeast fitness is no more than 0.5.

With C24U A43G C60A, the yeast fitness is no more than 0.5.

In the case of C24U C55G G63C, the yeast fitness was determined as 0.528.

Take C24U C33U C34G A40U: the yeast fitness is no more than 0.5.

As for C24U C31G C55A A57U U59C C60U, the yeast fitness was no more than 0.5.

With C24U U32G G51A, the yeast fitness is no more than 0.5.

Consider C24U C49U C55G A70U, for which the yeast fitness was 0.559.

As to C24U C46U G51C, the yeast fitness is no more than 0.5.

With C24U G48A G63C, the yeast fitness worked out at 0.768.

Take C24U C49A U64C: the yeast fitness came to 1.04.

As for C24U C34U U59G, the yeast fitness was no more than 0.5.

As to C24U C34A, the yeast fitness came out at 0.783.

For C24U A43C A70U, the yeast fitness is 0.59.
